From ChEMBL document CHEMBL1157032, “Synthesis and antimicrobial activity of novel pyrazolo[3,4-d]pyrimidin derivatives” (2010)
Converted amounts (≈) assume the structure as drawn. The source made the active and inactive calls. The rule behind the calls is not given here.

Key:
Proteus vulgaris [1] = experiment: Antimicrobial activity against Proteus vulgaris MTCC 1771 at 10 ug/ml after 24 hrs by agar diffusion method; assay type: functional
Procedure, shortened: (§1)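 Agar well diffusion on Mueller Hinton agar. Plates were seeded with bacterial suspension in sterile 0.85% saline at 10⁵ cfu/mL. Compound dilutions in 1% DMSO went into 6 mm wells, with DMSO alone as control. Plates were incubated 24 h at 37 ± 0.5 °C, and the zone of inhibition was measured in mm.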

Pseudomonas aeruginosa [2] = experiment: Antimicrobial activity against Pseudomonas aeruginosa MTCC 2488 at 10 ug/ml after 24 hrs by agar diffusion method; assay type: functional; procedure, shortened: as §1
Klebsiella pneumoniae [3] = experiment: Antimicrobial activity against Klebsiella pneumoniae NCIM 2957 at 10 ug/ml after 24 hrs by agar diffusion method; assay type: functional; procedure, shortened: as §1
Staphylococcus aureus [4] = experiment: Antimicrobial activity against Staphylococcus aureus MTCC 96 at 10 ug/ml after 24 hrs by agar diffusion method; assay type: functional; procedure, shortened: as §1
Bacillus subtilis [5] = experiment: Antimicrobial activity against Bacillus subtilis MTCC 1789 at 10 ug/ml after 24 hrs by agar diffusion method; assay type: functional; procedure, shortened: as §1
Serratia marcescens [6] = experiment: Antimicrobial activity against Serratia marcescens MTCC 86 at 10 ug/ml after 24 hrs by agar diffusion method; assay type: functional; procedure, shortened: as §1
Priestia megaterium [7] = experiment: Antimicrobial activity against Bacillus megaterium MTCC 1684 at 10 ug/ml after 24 hrs by agar diffusion method; assay type: functional; procedure, shortened: as §1
Aspergillus niger [8] = experiment: Antimicrobial activity against Aspergillus niger MTCC 1781 at 30 ug/ml after 48 hrs by agar diffusion method; assay type: functional, organism-based
Procedure, shortened: (§2)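 Agar well diffusion on Sabouraud dextrose agar. Plates were spread with fungal spore suspension in sterile distilled water adjusted to 10⁶ cfu/mL. Compound dilutions in 1% DMSO went into 6 mm wells, with DMSO alone as control. Plates were incubated 48 h at 28 ± 0.2 °C, and the inhibition zone was read in mm.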

Aspergillus flavus [9] = experiment: Antimicrobial activity against Aspergillus flavus MTCC 2501 at 30 ug/ml after 48 hrs by agar diffusion method; assay type: functional, organism-based; procedure, shortened: as §2
Penicillium chrysogenum [10] = experiment: Antimicrobial activity against Penicillium chrysogenum MTCC 1996 at 30 ug/ml after 48 hrs by agar diffusion method; assay type: functional, organism-based; procedure, shortened: as §2
Trichoderma viride [11] = experiment: Antimicrobial activity against Trichoderma viride MTCC 167 at 30 ug/ml after 48 hrs by agar diffusion method; assay type: functional, organism-based; procedure, shortened: as §2
Candida albicans [12] = experiment: Antimicrobial activity against Candida albicans MTCC 227 at 30 ug/ml after 48 hrs by agar diffusion method; assay type: functional, organism-based; procedure, shortened: as §2
Escherichia coli [13] = experiment: Antimicrobial activity against Escherichia coli MTCC 1650 after 24 hrs; assay type: functional; conditions: MTCC 1650, 24 h
Procedure, shortened: (§3)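 Agar well diffusion on Mueller Hinton agar seeded with 0.1 mL of a 10⁵ cfu/mL bacterial suspension in 0.85% sterile saline. 6 mm wells received 0.1 mL of each compound dilution in DMSO (1% DMSO; DMSO alone as control). Plates were incubated 24 h at 37 ± 0.5 °C. Read-out was zone of inhibition in mm. MIC was taken as the lowest concentration giving complete growth inhibition.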

Proteus vulgaris [14] = experiment: Antimicrobial activity against Proteus vulgaris MTCC 1771 after 24 hrs; assay type: functional; conditions: MTCC 1771, 24 h; procedure, shortened: as §3
Pseudomonas aeruginosa [15] = experiment: Antimicrobial activity against Pseudomonas aeruginosa MTCC 2488 after 24 hrs; assay type: functional; conditions: MTCC 2488, 24 h; procedure, shortened: as §3
Klebsiella pneumoniae [16] = experiment: Antimicrobial activity against Klebsiella pneumoniae NCIM 2957 after 24 hrs; assay type: functional; conditions: NCIM 2957, 24 h; procedure, shortened: as §3
Staphylococcus aureus [17] = experiment: Antimicrobial activity against Staphylococcus aureus MTCC 96 after 24 hrs; assay type: functional; conditions: MTCC 96, 24 h; procedure, shortened: as §3
Bacillus subtilis [18] = experiment: Antimicrobial activity against Bacillus subtilis MTCC 1789 after 24 hrs; assay type: functional; conditions: MTCC 1789, 24 h; procedure, shortened: as §3
Serratia marcescens [19] = experiment: Antimicrobial activity against Serratia marcescens MTCC 86 after 24 hrs; assay type: functional; conditions: MTCC 86, 24 h; procedure, shortened: as §3
Priestia megaterium [20] = experiment: Antimicrobial activity against Bacillus megaterium MTCC 1684 after 24 hrs; assay type: functional; conditions: MTCC 1684, 24 h; procedure, shortened: as §3
Aspergillus niger [21] = experiment: Antimicrobial activity against Aspergillus niger MTCC 1781 after 48 hrs; assay type: functional; conditions: MTCC 1781, 48 h
Procedure, shortened: (§4)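 Fungal spore suspensions in sterile distilled water were adjusted to 10⁶ cfu/mL, and 0.1 mL was spread on Sabouraud dextrose agar. 6 mm wells were filled with 0.1 mL of compound dilution in DMSO (1% DMSO; DMSO-only control). Plates were incubated 48 h at 28 ± 0.2 °C, and inhibition zones were measured in mm. MIC was the lowest concentration completely inhibiting growth.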

Aspergillus flavus [22] = experiment: Antimicrobial activity against Aspergillus flavus MTCC 2501 after 48 hrs; assay type: functional; conditions: MTCC 2501, 48 h; procedure, shortened: as §4
Penicillium chrysogenum [23] = experiment: Antimicrobial activity against Penicillium chrysogenum MTCC 1996 after 48 hrs; assay type: functional; conditions: MTCC 1996, 48 h; procedure, shortened: as §4
Trichoderma viride [24] = experiment: Antimicrobial activity against Trichoderma viride MTCC 167 after 48 hrs; assay type: functional; conditions: MTCC 167, 48 h; procedure, shortened: as §4
Candida albicans [25] = experiment: Antimicrobial activity against Candida albicans MTCC 227 after 48 hrs; assay type: functional; conditions: MTCC 227, 48 h; procedure, shortened: as §4
Escherichia coli [26] = experiment: Antimicrobial activity against Escherichia coli MTCC 1650 at MIC after 24 hrs by agar diffusion method; assay type: functional; procedure, shortened: as §3
Proteus vulgaris [27] = experiment: Antimicrobial activity against Proteus vulgaris MTCC 1771 at MIC after 24 hrs by agar diffusion method; assay type: functional; procedure, shortened: as §3
Pseudomonas aeruginosa [28] = experiment: Antimicrobial activity against Pseudomonas aeruginosa MTCC 2488 at MIC after 24 hrs by agar diffusion method; assay type: functional; procedure, shortened: as §3
Klebsiella pneumoniae [29] = experiment: Antimicrobial activity against Klebsiella pneumoniae NCIM 2957 at MIC after 24 hrs by agar diffusion method; assay type: functional; procedure, shortened: as §3
Staphylococcus aureus [30] = experiment: Antimicrobial activity against Staphylococcus aureus MTCC 96 at MIC after 24 hrs by agar diffusion method; assay type: functional; procedure, shortened: as §3
Bacillus subtilis [31] = experiment: Antimicrobial activity against Bacillus subtilis MTCC 1789 at MIC after 24 hrs by agar diffusion method; assay type: functional; procedure, shortened: as §3
Serratia marcescens [32] = experiment: Antimicrobial activity against Serratia marcescens MTCC 86 at MIC after 24 hrs by agar diffusion method; assay type: functional; procedure, shortened: as §3
Priestia megaterium [33] = experiment: Antimicrobial activity against Bacillus megaterium MTCC 1684 at MIC after 24 hrs by agar diffusion method; assay type: functional; procedure, shortened: as §3
Aspergillus niger [34] = experiment: Antimicrobial activity against Aspergillus niger MTCC 1781 at MIC after 48 hrs by agar diffusion method; assay type: functional; procedure, shortened: as §4
Aspergillus flavus [35] = experiment: Antimicrobial activity against Aspergillus flavus MTCC 2501 at MIC after 48 hrs by agar diffusion method; assay type: functional; procedure, shortened: as §4
Penicillium chrysogenum [36] = experiment: Antimicrobial activity against Penicillium chrysogenum MTCC 1996 at MIC after 48 hrs by agar diffusion method; assay type: functional; procedure, shortened: as §4
Trichoderma viride [37] = experiment: Antimicrobial activity against Trichoderma viride MTCC 167 at MIC after 48 hrs by agar diffusion method; assay type: functional; procedure, shortened: as §4
Candida albicans [38] = experiment: Antimicrobial activity against Candida albicans MTCC 227 at MIC after 48 hrs by agar diffusion method; assay type: functional; procedure, shortened: as §4

## NYSTATIN
Proteus vulgaris [1]
  inhibition zone (IZ): inactive
Pseudomonas aeruginosa [2]
  inhibition zone (IZ): inactive
Klebsiella pneumoniae [3]
  inhibition zone (IZ): inactive
Staphylococcus aureus [4]
  inhibition zone (IZ): inactive
Bacillus subtilis [5]
  inhibition zone (IZ): inactive
Serratia marcescens [6]
  inhibition zone (IZ): inactive
Priestia megaterium [7]
  inhibition zone (IZ): inactive
Aspergillus niger [8]
  inhibition zone (IZ): 14 mm
Aspergillus flavus [9]
  inhibition zone (IZ): 14 mm
Penicillium chrysogenum [10]
  inhibition zone (IZ): 17 mm
Trichoderma viride [11]
  inhibition zone (IZ): 18 mm
Candida albicans [12]
  inhibition zone (IZ): 17 mm

## CN(C)[C@@H]1C(O)=C(C(N)=O)C(=O)[C@@]2(O)C(O)=C3C(=O)c4c(O)cccc4[C@@](C)(O)[C@H]3C[C@@H]12 [TETRACYCLINE]
Proteus vulgaris [1]; MTCC 1771, 24 h, read-out: IZ
  zone of inhibition at 10 µg/mL: 20 mm
Pseudomonas aeruginosa [2]; MTCC 2488, 24 h, read-out: IZ
  zone of inhibition at 10 µg/mL: 32 mm
Klebsiella pneumoniae [3]; NCIM 2957, 24 h, read-out: IZ
  zone of inhibition at 10 µg/mL: 17 mm
Staphylococcus aureus [4]; MTCC 96, 24 h, read-out: IZ
  zone of inhibition at 10 µg/mL: 25 mm
Bacillus subtilis [5]; MTCC 1789, 24 h, read-out: IZ
  zone of inhibition at 10 µg/mL: 20 mm
Serratia marcescens [6]; MTCC 86, 24 h, read-out: IZ
  zone of inhibition at 10 µg/mL: 15 mm
Priestia megaterium [7]; MTCC 1684, 24 h, read-out: IZ
  zone of inhibition at 10 µg/mL: 27 mm
Aspergillus niger [8]
  inhibition zone (IZ): inactive
Aspergillus flavus [9]
  inhibition zone (IZ): inactive
Penicillium chrysogenum [10]
  inhibition zone (IZ): inactive
Trichoderma viride [11]
  inhibition zone (IZ): inactive
Candida albicans [12]
  inhibition zone (IZ): inactive

## Nc1n[nH]c2nc3scc(-c4ccc(O)cc4)n3c(=O)c12
Escherichia coli [13]
  MIC: 50 µg/mL (≈ 167 µM)
Proteus vulgaris [14]
  MIC: 50 µg/mL (≈ 167 µM)
Pseudomonas aeruginosa [15]
  MIC: 50 µg/mL (≈ 167 µM)
Klebsiella pneumoniae [16]
  MIC: 50 µg/mL (≈ 167 µM)
Staphylococcus aureus [17]
  MIC: 50 µg/mL (≈ 167 µM)
Bacillus subtilis [18]
  MIC: 50 µg/mL (≈ 167 µM)
Serratia marcescens [19]
  MIC: 50 µg/mL (≈ 167 µM)
Priestia megaterium [20]
  MIC: 50 µg/mL (≈ 167 µM)
Aspergillus niger [21]
  MIC: 250 µg/mL (≈ 835 µM)
Aspergillus flavus [22]
  MIC: 250 µg/mL (≈ 835 µM)
Penicillium chrysogenum [23]
  MIC: 250 µg/mL (≈ 835 µM)
Trichoderma viride [24]
  MIC: 250 µg/mL (≈ 835 µM)
Candida albicans [25]
  MIC: 250 µg/mL (≈ 835 µM)
Escherichia coli [26]
  inhibition zone (IZ): inactive
Proteus vulgaris [27]
  inhibition zone (IZ): 14 mm
Pseudomonas aeruginosa [28]
  inhibition zone (IZ): 25 mm
Klebsiella pneumoniae [29]
  inhibition zone (IZ): 11 mm
Staphylococcus aureus [30]
  inhibition zone (IZ): 30 mm
Bacillus subtilis [31]
  inhibition zone (IZ): 12 mm
Serratia marcescens [32]
  inhibition zone (IZ): 17 mm
Priestia megaterium [33]
  inhibition zone (IZ): inactive
Aspergillus niger [34]
  inhibition zone (IZ): 16 mm
Aspergillus flavus [35]
  inhibition zone (IZ): 21 mm
Penicillium chrysogenum [36]
  inhibition zone (IZ): 29 mm
Trichoderma viride [37]
  inhibition zone (IZ): 26 mm
Candida albicans [38]
  inhibition zone (IZ): inactive
